Assays:
[1] = molecular target: Leukotriene B4 receptor (Homo sapiens) (UniProt Q9NPC1+Q15722); assay: Inhibition of [3H]LTB4 binding to leukotriene B4 receptor of human peripheral neutrophils (PMN) at a concentration of 0.1 uM.; type: protein assay
Method in brief: (§1)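 Neutrophils isolated by Ficoll-Hypaque centrifugation, dextran 70 sedimentation and hypotonic lysis (≥90% neutrophils, ≥90% viable), 2 × 10^7 cells/mL in Hank's balanced salt solution with 0.1% ovalbumin. Compound in DMSO plus 2.65 nM [3H]LTB4 (stock), 10 min at 4 °C. Cells spun through dibutyl/dinonyl phthalate (7:2), pellet counted by scintillation. Triplicate incubations averaged. Reported as % inhibition of specific binding; nonspecific binding taken with >2000-fold excess unlabeled LTB4.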

[2] = molecular target: Leukotriene B4 receptor 1 (Homo sapiens) (UniProt Q15722); assay: Inhibition of [3H]LTB4 binding to leukotriene B4 receptor from human peripheral neutrophils (PMN), at a concentration of 1 uM; method in brief: as §1
[3] = molecular target: Leukotriene B4 receptor 1 (Homo sapiens) (UniProt Q15722); assay: Inhibition of binding of [3H]LTB4 to the leukotriene B4 receptor of human peripheral neutrophils (PMN) at a concentration of 10 uM.; method in brief: as §1

Leukotriene B4 receptor 1 (Homo sapiens), sequence (Q15722 whole entry): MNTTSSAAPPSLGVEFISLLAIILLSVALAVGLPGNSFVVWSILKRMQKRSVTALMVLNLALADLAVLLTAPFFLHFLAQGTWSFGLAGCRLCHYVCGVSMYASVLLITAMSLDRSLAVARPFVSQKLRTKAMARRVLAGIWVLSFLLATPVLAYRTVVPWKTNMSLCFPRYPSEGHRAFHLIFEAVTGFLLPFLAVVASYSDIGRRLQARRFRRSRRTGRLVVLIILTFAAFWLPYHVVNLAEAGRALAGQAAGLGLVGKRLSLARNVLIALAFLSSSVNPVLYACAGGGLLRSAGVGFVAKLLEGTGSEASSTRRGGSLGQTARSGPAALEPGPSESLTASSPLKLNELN
Leukotriene B4 receptor (Homo sapiens), sequence (Q15722 whole entry, looked up): as the sequence (Q15722 whole entry) above
Leukotriene B4 receptor (Homo sapiens), sequence (Q9NPC1 whole entry, looked up): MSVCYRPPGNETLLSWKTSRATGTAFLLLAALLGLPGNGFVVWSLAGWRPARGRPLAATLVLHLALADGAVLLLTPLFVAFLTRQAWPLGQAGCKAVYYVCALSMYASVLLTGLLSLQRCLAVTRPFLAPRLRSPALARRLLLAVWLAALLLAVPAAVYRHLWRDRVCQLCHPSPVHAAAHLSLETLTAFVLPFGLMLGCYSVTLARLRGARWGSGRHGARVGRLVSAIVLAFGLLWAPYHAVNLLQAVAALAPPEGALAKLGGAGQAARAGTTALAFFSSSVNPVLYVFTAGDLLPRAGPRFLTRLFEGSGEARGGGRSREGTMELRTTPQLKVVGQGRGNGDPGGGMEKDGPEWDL

`CCc1cc(C(C)=O)c(O)cc1OCc1cccc(C#N)c1` gave an inhibition [1] of 18%, an inhibition [2] of 61% and an inhibition [3] of 58%.

From ChEMBL document CHEMBL1126041, “Leukotriene B4 receptor antagonists: the LY255283 series of hydroxyacetophenones” (J Med Chem, 1992)
